Assay results reported in article PMC3351724 (Journal of Medicinal Chemistry, 2012).

Experiments:
[1] = tested on: 3D7 strain of P. falciparum; experiment: In vitro antimalarial activity versus 3D7 Plasmodium falciparum; format: cell-based; settings: 3D7, read-out: IC50 (nM) 3D7 ± SD, 3D7 strain of P. falciparum
[2] = Human liver microsomal incubations; format: in vitro ADME
In short: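 Test compound at 1 µM incubated with human liver microsomes (1 mg/mL) plus NADPH; samples taken at 0, 10, 30 and 60 min; parent compound remaining measured.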

[3] = In vivo pharmacokinetic parameters; settings: parent 8b in rat after oral administration of the 8b salt, 20 mg/kg
In short: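 Rats dosed orally at 20 mg/kg with the test form; parent compound measured in plasma. Parameters derived: Cmax, Tmax, half-life, volume of distribution, AUC0-t and calculated total clearance (ClT).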

parent compound present after 60 min incubation ([2]; 1 μM, human liver microsomes 1 mg/mL, NADPH, 60 min) | CLint scaled at 1 µM ([2]; human, liver microsomes) [mL/min/kg] | ClT [3] [mL/min/kg] | SMILES | IC50 [1] [nM]
 |  |  | O=c1c(CO)c(-c2ccc(-c3ccc(OC(F)(F)F)cc3)nc2)[nH]c2ccccc12 [compound 22] | 987
 |  |  | CCOC(=O)c1c(-c2ccc(-c3ccc(OC(F)(F)F)cc3)nc2)[nH]c2ccccc2c1=O [compound 21] | 103
Greater than 60% | 1.78 | 4.605 | Cc1c(-c2ccc(-c3ccc(OC(F)(F)F)cc3)nc2)[nH]c2ccccc2c1=O [8b] | 
